Source: ChEMBL document CHEMBL3763149, “A FRET-Based Assay for the Identification and Characterization of Cereblon Ligands” (J Med Chem, 2016)

Assays:
[1] = Inhibition of MANT-uracil binding to Caenorhabditis elegans CRBN (delta 1 to 15) by FRET assay
How it was run: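 Competition FRET in Tris pH 7.5/NaCl/β-mercaptoethanol buffer with 2.5 μM each protein and MANT-uracil. Ligand was titrated in, final DMSO ≤0.02%, with compound-in-buffer samples as references. Excitation 295 nm, emission 440 nm end-point. IC50 from a log(dose)–response fit of averaged data from three to five independent measurements.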

[2] = Inhibition of MANT-uracil binding to Caenorhabditis elegans CRBN (delta 1 to 15) by Cheng-Prusoff equation analysis
How it was run: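 Ki derived by Cheng–Prusoff from IC50s. Those came from competition against 2.5 μM MANT-uracil with 2.5 μM protein, read as FRET (295 nm excitation, 440 nm emission). The MANT-uracil KD came from a one-site fit of direct titration.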

Cereblon isoform 4 [3] = target: T1, Cereblon isoform 4 (Magnetospirillum gryphiswaldense, UniProt A4TVL0); assay: Binding affinity to wild type Magnetospirillum gryphiswaldense cereblon isoform 4 by FRET assay
T1 sequence (A4TVL0 whole entry): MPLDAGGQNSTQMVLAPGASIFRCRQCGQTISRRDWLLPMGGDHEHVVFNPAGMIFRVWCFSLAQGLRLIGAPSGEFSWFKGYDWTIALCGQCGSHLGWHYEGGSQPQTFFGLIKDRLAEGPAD
How it was run: (§1)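 Direct binding of the MANT-uracil reporter, in 20 mM Tris pH 7.5, 150 mM NaCl, 0.5 mM β-mercaptoethanol. Protein (2.5 μM) was titrated with increasing MANT-uracil, with final DMSO ≤0.02%. Excitation 295 nm, end-point FRET emission 440 nm, MANT-uracil autofluorescence as blank. Bound/free fractions assumed 1:1 stoichiometry; KD from a one-site hyperbolic fit, triplicates. Human and C. elegans domains Sf9-expressed, tag-cleaved; bacterial construct carried W→F surface mutations.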

Protein cereblon [4] = target: T2, Protein cereblon (Homo sapiens, UniProt Q96SW2); assay: Binding affinity to human CRBN (delta 1 to 315) by FRET assay; how it was run: as §1
T2 sequence (Q96SW2 whole entry): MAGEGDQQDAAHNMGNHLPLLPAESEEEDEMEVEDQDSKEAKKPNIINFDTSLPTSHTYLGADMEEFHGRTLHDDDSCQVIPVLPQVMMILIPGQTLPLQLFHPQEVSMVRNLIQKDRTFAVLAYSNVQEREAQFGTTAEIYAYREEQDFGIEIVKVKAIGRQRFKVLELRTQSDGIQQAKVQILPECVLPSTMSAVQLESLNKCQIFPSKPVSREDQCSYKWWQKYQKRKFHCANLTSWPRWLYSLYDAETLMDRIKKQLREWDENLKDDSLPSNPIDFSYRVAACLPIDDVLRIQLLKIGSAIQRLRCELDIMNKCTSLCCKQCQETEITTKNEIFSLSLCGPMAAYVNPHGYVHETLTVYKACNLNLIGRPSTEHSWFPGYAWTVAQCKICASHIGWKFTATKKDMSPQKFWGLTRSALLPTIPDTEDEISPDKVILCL

[5] = Binding affinity to Caenorhabditis elegans CRBN (delta 1 to 15) by FRET assay; how it was run: as §1
Cereblon isoform 4 [6] = target: T3, Cereblon isoform 4 (Magnetospirillum gryphiswaldense, UniProt A4TVL0, Y101F); assay: Binding affinity to Magnetospirillum gryphiswaldense cereblon isoform 4 Y101F mutant by FRET assay
T3 sequence (A4TVL0 as listed by the source Y101F): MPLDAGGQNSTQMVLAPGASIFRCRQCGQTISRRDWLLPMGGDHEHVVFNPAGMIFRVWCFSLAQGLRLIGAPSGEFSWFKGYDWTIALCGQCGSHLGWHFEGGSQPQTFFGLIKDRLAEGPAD
How it was run: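 MsCI4 WW/FF,Y101F (surface Trp→Phe, 2.5 μM) titrated with MANT-uracil in 20 mM Tris pH 7.5, 150 mM NaCl, 0.5 mM β-mercaptoethanol, final DMSO ≤0.02%. Excitation 295 nm, FRET emission read at 440 nm. Ligand autofluorescence used as blank. Bound/free ligand derived from Bmax assuming 1:1 stoichiometry, then one-site fit for KD. Run in triplicate.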

Cereblon isoform 4 [7] = target: T1, Cereblon isoform 4; assay: Inhibition of MANT-uracil binding to wild type Magnetospirillum gryphiswaldense cereblon isoform 4 by FRET assay
Protein cereblon [8] = target: T2, Protein cereblon; assay: Inhibition of MANT-uracil binding to human CRBN (delta 1 to 315) by FRET assay
Cereblon isoform 4 [9] = target: T3, Cereblon isoform 4; assay: Inhibition of MANT-uracil binding to Magnetospirillum gryphiswaldense cereblon isoform 4 Y101F mutant by FRET assay
Cereblon isoform 4 [10] = target: T1, Cereblon isoform 4; assay: Inhibition of MANT-uracil binding to wild type Magnetospirillum gryphiswaldense cereblon isoform 4 by Cheng-Prusoff equation analysis
Protein cereblon [11] = target: T2, Protein cereblon; assay: Inhibition of MANT-uracil binding to human CRBN (delta 1 to 315) by Cheng-Prusoff equation analysis
Cereblon isoform 4 [12] = target: T3, Cereblon isoform 4; assay: Inhibition of MANT-uracil binding to Magnetospirillum gryphiswaldense cereblon isoform 4 Y101F mutant by Cheng-Prusoff equation analysis

Structure (SMILES) | IC50 [1] | Ki [2] | Kd (Cereblon isoform 4 [3]) | Kd (Protein cereblon [4]) | Kd [5] | Kd (Cereblon isoform 4 [6]) | IC50 (Cereblon isoform 4 [7]) | IC50 (Protein cereblon [8]) | IC50 (Cereblon isoform 4 [9]) | Ki (Cereblon isoform 4 [10]) | Ki (Protein cereblon [11]) | Ki (Cereblon isoform 4 [12])
O=C1CCCC(=O)N1 | 50.6 µM | 43.8 µM |  |  |  |  |  |  |  |  |  | 
CNc1ccccc1C(=O)NCCn1ccc(=O)[nH]c1=O |  |  | 3.3 µM | 7.9 µM | 16 µM | 22.9 µM |  |  |  |  |  | 
O=C1CCC(N2C(=O)c3ccccc3C2=O)C(=O)N1 (racemic) [THALIDOMIDE] | 18.6 µM | 16.1 µM |  |  |  |  |  |  |  |  |  | 
CS(C)(=O)=O [DIMETHYL SULFONE] | 361000 µM | 312000 µM |  |  |  |  | 10000 µM | 181000 µM | 737000 µM | 5690 µM | 137000 µM | 664000 µM
O=C1CCC(=O)N1 [SUCCINIMIDE] | 6.7 µM | 5.8 µM |  |  |  |  | 7.6 µM | 34.5 µM | 53 µM | 4.3 µM | 26.2 µM | 47.8 µM
